Measured values published in ChEMBL document CHEMBL1125800, “Design of potent linear PAF antagonists” (J Med Chem, 1991).

Experiments:
Type in all cases: functional
Oryctolagus cuniculus = species on record: Oryctolagus cuniculus; experiment: In vitro inhibition of platelet aggregation (rabbit) induced by PAF
In short: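 Aggregation of platelet-rich plasma, obtained by spinning blood at 250 g for 10 min at 4 °C. The PRP was diluted with platelet-poor plasma (3000 g, 10 min) to […]. Aggregation was triggered with C18-PAF at 1.5 × 10⁻⁸ M and read on an aggregometer. IC50 was taken by linear regression from one curve of ≥4 concentrations, each the mean of 1–3 experiments.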

Rattus norvegicus [1] = experiment: In vivo inhibition of PAF induced hypotension in rats after intravenous administration.; conditions: read-out: ID50 (the source's name)
In short: (§1)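 Male Sprague-Dawley rats (180–220 g) were anesthetized with pentobarbital (50 mg/kg ip), with carotid blood pressure recorded. Compound was given iv in saline (1 mL/kg) via a femoral vein 3 min before PAF (0.5 µg/kg iv). Controls received vehicle. Percent inhibition of hypotension versus controls gave ID50 by linear regression over ≥4 doses, each the mean of ≥2 experiments.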

Rattus norvegicus [2] = experiment: In vivo inhibition of PAF induced hypotension in rats after intravenous administration; conditions: read-out: ID50 (the source's name); in short: as §1

| Structure (SMILES) | IC50 (Oryctolagus cuniculus; Oryctolagus cuniculus) | ED50 (Rattus norvegicus [1]) | IC50 (Oryctolagus cuniculus) | ED50 (Rattus norvegicus [2]) |
| --- | --- | --- | --- | --- |
| CCSCCOC(=O)N(Cc1cccc[n+]1CC)C(C)=O.[I-] | 190 nM | 0.37 mg/kg |  |  |
| CCCCCCCCCCCCCCCCCNC(=O)OCC[S+]([O-])CCOC(=O)N(Cc1cccc[n+]1CC)C(C)=O.[I-] (centres undefined) | 27 nM | 0.025 mg/kg |  |  |
| CCCCCCCCCCCCCCCNC(=O)OCC1OCC(COC(=O)N(Cc2cccc[n+]2CC)C(C)=O)O1.[I-] (centres undefined) | 26 nM | 0.11 mg/kg |  |  |
| CCCCCCCCCCCCCCCCCCNC(=O)OCCSCCOC(=O)N(Cc1cccc[n+]1CC)C(C)=O.[I-] | 5.9 nM | 0.015 mg/kg |  |  |
| CCCCCCCCCCCCCCCNC(=O)OCCOCCOC(=O)N(Cc1cccc[n+]1CCC)C(C)=O | 230 nM |  |  |  |
| CCCCCCCCCCCCCCCCNC(=O)OCCSCCOC(=O)N(Cc1cccc[n+]1CC)C(C)=O.[I-] | 14 nM | 0.01 mg/kg |  |  |
| CCCCCCCCCCCCCCCCCNC(=O)OCCSCCOC(=O)N(Cc1cccc[n+]1CC)C(C)=O [listing 1 of 3 here] |  |  | 8.6 nM |  |
| CCCCCCCCCCCCCCCCCNC(=O)OCCS(=O)(=O)CCOC(=O)N(Cc1cccc[n+]1CC)C(C)=O.[I-] | 11 nM | 0.019 mg/kg |  |  |
| CCCCCCCCCCCCCCCCCCCCCCOC(=O)N(Cc1cccc[n+]1CC)C(C)=O.[I-] | 1400 nM | 0.53 mg/kg |  |  |
| CCCCCCCCCCCCCCCCCCOCCOCCOC(=O)N(Cc1cccc[n+]1CC)C(C)=O.[I-] | 22 nM | 0.024 mg/kg |  |  |
| CCCCCCCCCCCCCCCCCNC(=O)OCCSCCOC(=O)N(Cc1cccc[n+]1CC)C(C)=O [listing 2 of 3 here] |  |  | 5.6 nM |  |
| CCCCCCCCCCCCCCCNC(=O)OCCCCCOC(=O)N(Cc1cccc[n+]1CC)C(C)=O | 24 nM |  |  |  |
| CCCCCCCCCCCCCCCCCNC(=O)OCCSCCOC(=O)N(Cc1cccc[n+]1CC)C(=O)CCCCCCCCCCCCCCC.[I-] | 8700 nM | > 5 mg/kg |  |  |
| CCCCCCCCCCCCCCCCCCOCCSCCOC(=O)N(Cc1cccc[n+]1CC)C(C)=O | 15 nM |  |  |  |
| CCCCCCCCCCCCCCCNC(=O)OCC1CCC(COC(=O)N(Cc2cccc[n+]2CC)C(C)=O)O1.[I-] (centres undefined) | 72 nM | 0.098 mg/kg |  |  |
| CCCCCCCCCCCCCCCCCNC(=O)OCCOCCOC(=O)N(Cc1cccc[n+]1CC)C(=O)OCC | 8.8 nM |  |  |  |
| CCCCCCCCCCCCCCCCCCNC(=O)OCCCOC(=O)N(Cc1cccc[n+]1CC)C(C)=O.[I-] | 23 nM | 0.02 mg/kg |  |  |
| CCCCCCCCCCCCCCCCCNC(=O)OCCOCCOC(=O)N(Cc1cccc[n+]1CC)C(C)=O | 17 nM |  |  |  |
| CCCCCCCCCCCCCCCNC(=O)OCCOCCOCCOC(=O)N(Cc1cccc[n+]1CC)C(C)=O.[I-] | 12 nM | 0.028 mg/kg |  |  |
| CC[n+]1ccccc1CN(C(C)=O)C(=O)OCCOCCOC(=O)NCC1CCCCC1 | 2000 nM |  |  |  |

| Structure (SMILES) | IC50 (Oryctolagus cuniculus; Oryctolagus cuniculus) | ED50 (Rattus norvegicus [1]) | IC50 (Oryctolagus cuniculus) | ED50 (Rattus norvegicus [2]) |
| --- | --- | --- | --- | --- |
| CCCCCCCCCCCCCCCCCNC(=O)OCCSCCOC(=O)N(Cc1cccc[n+]1CC)C(=O)c1ccccc1OC.[I-] | 9.1 nM | 0.019 mg/kg |  |  |
| CCCCCCCCCCCCCCCCCCOC(=O)N(Cc1cccc[n+]1CC)C(C)=O.[I-] | 870 nM | 0.17 mg/kg |  |  |
| CCCCCCCCCCCCCCCCCCCCOC(=O)N(Cc1cccc[n+]1CC)C(C)=O.[I-] | 160 nM | 0.33 mg/kg |  |  |
| CCCCCCCCCCCCCCCNC(=O)OCC1COC(COC(=O)N(Cc2cccc[n+]2CC)C(C)=O)O1.[I-] (centres undefined) | 7.5 nM | 0.085 mg/kg |  |  |
| CCCCCCCCCCCCCCCCOCCSCCOC(=O)N(Cc1cccc[n+]1CC)C(C)=O | 5.1 nM |  |  |  |
| CCCCCCCCCCCCCCCCCNC(=O)OCCSCCOC(=O)N(Cc1cccc[n+]1CC)C(=O)C(C)(C)C.[I-] | 150 nM | 0.33 mg/kg |  |  |
| CCOC(=O)N(Cc1cccc[n+]1CC)C(C)=O.[I-] | 24000 nM | > 5 mg/kg |  |  |
| CCCCCCCCCCCCCCCNC(=O)OCCOCCOC(=O)N(Cc1cccc[n+]1CC)C(C)=O | 22 nM |  |  |  |
| CC[n+]1ccccc1CN(C(C)=O)C(=O)OCCOCCOC(=O)C(C)(C)C.[I-] | 1700 nM | > 5 mg/kg |  |  |
| CCCCCCCCCCCCCCCCCNC(=O)OCCSCCOC(=O)N(Cc1cccc[n+]1CC)C(C)=O [listing 3 of 3 here] |  |  | 12 nM |  |
| CCCCCCCCCCCCCCCNC(=O)OCCOCCOC(=O)CCCCC[n+]1ccsc1.Cc1ccc(S(=O)(=O)[O-])cc1 | 12000 nM | > 5 mg/kg |  |  |
| CCCCCCCCCCCCCCCCCCNC(=O)OCC(COC(=O)N(Cc1cccc[n+]1CC)C(C)=O)OC.[Cl-] (centres undefined) [CV-6209] | 12 nM |  |  | 0.0078 mg/kg |
| CCCCCCCCCCCCCCCCCNC(=O)OCCOCCOC(=O)N(Cc1cccc[n+]1C)C(C)=O | 55 nM |  |  |  |
| CCCCCCCCCCCCCCCNC(=O)OCCOCCOC(=O)N(Cc1cccc[n+]1CC)C(=O)OCC | 23 nM |  |  |  |
| CCCCCCCCCCCCCCCCCNC(=O)OCCSCCOC(=O)N(Cc1cccc[n+]1CC)C(=O)OCC.[I-] | 18 nM | 0.028 mg/kg |  |  |
| CCCCCCCCCCCCCCCCCCNC(=O)OCC(COC(=O)N(Cc1cccc[n+]1CC)C(C)=O)OC.[I-] (centres undefined) |  | 0.011 mg/kg | 11 nM |  |
| CCCCCCCCCCCCCCCCCCNC(=O)OCCOCCOC(=O)N(Cc1cccc[n+]1CC)C(C)=O.[I-] | 18 nM | 0.019 mg/kg |  |  |
| CC[n+]1ccccc1CN(C(C)=O)C(=O)OCCOCCOC(=O)NCCCc1ccccc1 | 1300 nM |  |  |  |
| CCCCCCCCCCCCCCCNC(=O)OCCSCCOC(=O)N(Cc1cccc[n+]1CC)C(C)=O.[I-] | 8.4 nM | 0.04 mg/kg |  |  |
